Data set [1] in a line: Protein binding, rat. Format: in vitro ADME.
Data set [2] has as its target T1, dopamine D4.2 receptor (Homo sapiens, UniProt P21917, DEL265-296).
T1 sequence (P21917 with tags, fused parts or gaps DEL265-296): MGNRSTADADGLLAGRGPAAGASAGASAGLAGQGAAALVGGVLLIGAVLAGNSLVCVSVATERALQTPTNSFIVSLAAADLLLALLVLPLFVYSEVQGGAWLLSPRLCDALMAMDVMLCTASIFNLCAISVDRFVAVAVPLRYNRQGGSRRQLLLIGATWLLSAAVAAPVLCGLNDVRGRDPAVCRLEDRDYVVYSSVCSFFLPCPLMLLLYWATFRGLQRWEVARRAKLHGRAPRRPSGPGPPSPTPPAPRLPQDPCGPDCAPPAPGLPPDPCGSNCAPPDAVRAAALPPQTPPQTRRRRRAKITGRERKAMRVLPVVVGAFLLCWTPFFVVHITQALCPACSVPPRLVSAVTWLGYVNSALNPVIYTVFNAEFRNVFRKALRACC
The data set can be described thus: Dopamine D4.2 receptor radioligand binding. The conditions noted are these: 10 μM, human recombinant CHO-K1 cells. Put shortly: (§1)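 Human recombinant receptors expressed in CHO cells (D1, D2L) or CHO-K1 cells (D4.2) were used in radioligand binding assays with [3H]SCH-23390 (D1), [3H]spiperone (D2L) or [3H]dopamine (D4.2). The test compound or its metabolite was tested at a single concentration of 10 μM. Results are expressed as percent inhibition of specific binding.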

The nature of data set [3]: Protein binding, human. It is filed as in vitro ADME.
Data set [4] concerns the target dopamine D2L receptor (Homo sapiens, UniProt P14416). The data set can be described thus: Dopamine D2L receptor radioligand binding. The settings on record: 10 μM, human recombinant CHO cells. Summed up:
as §1

Data set [5] deals with Alderly Park (Wistar derived) rats. As to the kind of experiment: Rat micronucleus in vivo assay. The conditions noted are these: 2000 mg/kg. Summed up:
(§2)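 Genotoxicity screens. Ames: Salmonella strains exposed to 3–3000 μg/plate with and without metabolic activation; read-out was reverse-mutation frequency. Mouse lymphoma: L5178Y/TK+ cells treated for 4 h with S9 (15.7–41.8 μg/mL), for 4 h without S9 (5.23–15.7 μg/mL), and for 24 h without S9; read-out was clone number. Micronucleus: male and female Alderly Park rats given 2000 mg/kg; micronuclei scored 24 or 48 h post-dose.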

Data set [6] relates to L5178Y/TK + 1 mouse lymphoma cells. The data set can be described thus: Mouse lymphoma in vitro assay. It is filed as cell-based. Summed up: as §2

Broadly, the fraction unbound is the share of the substance not bound to proteins or other matrix.

The structures appear in SMILES notation.

dopamine D2L receptor, sequence (P14416 whole entry): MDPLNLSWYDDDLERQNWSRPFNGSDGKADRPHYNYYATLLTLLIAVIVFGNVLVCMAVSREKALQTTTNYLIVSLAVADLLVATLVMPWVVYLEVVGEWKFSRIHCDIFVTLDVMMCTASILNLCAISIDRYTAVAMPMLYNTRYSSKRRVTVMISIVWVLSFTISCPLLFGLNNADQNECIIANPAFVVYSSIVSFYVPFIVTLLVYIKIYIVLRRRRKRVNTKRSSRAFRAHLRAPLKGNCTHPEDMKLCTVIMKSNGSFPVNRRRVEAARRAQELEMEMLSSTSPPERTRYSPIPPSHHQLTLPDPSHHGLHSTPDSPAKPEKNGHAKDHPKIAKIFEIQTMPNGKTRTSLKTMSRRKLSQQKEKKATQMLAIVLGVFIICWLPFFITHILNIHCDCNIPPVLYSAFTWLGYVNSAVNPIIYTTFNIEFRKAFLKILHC

For the compound `CCCSc1nc(N[C@@H]2C[C@H]2c2ccc(F)c(F)c2)c2nnn([C@@H]3C[C@H](OCCO)[C@@H](O)[C@H]3O)c2n1` [Ticagrelor], the fraction unbound in data set [1] is 0.01; in data set [3], 0.008. For the same compound, the “Inhibition of radioligand binding at the D4.2 receptor” value in data set [2] is on record as “neither Ticagrelor nor metabolite caused inhibition”. In data set [4], the “Inhibition of radioligand binding at the D2L receptor” value is recorded as “neither Ticagrelor nor metabolite caused inhibition”. The “Rat micronucleus in vivo: Conclusion” value in data set [5] was “Negative”. Further, the “Rat micronucleus in vivo: Results” value in data set [5] (M&F, 24 or 48 h post-dose) is “No increased frequency of micronuclei at 24 or 48 h post-dose”. In addition, in data set [6], the “Mouse lymphoma in vitro: Conclusion” value is given as “Negative”. In data set [6] (15.7–41.8 μg/mL (4 h + S9), 5.23–15.7 μg/mL (4 h − S9), 15.7–36.6 (24 h − S9)), the “Mouse lymphoma in vitro: Results” value is given as “No increased number of clones associated with treatment”.
